# Experimental data collected from several papers.
# Protocols differ between the studies behind these lines.
# CDK4 with cyclin D3: Cyclin-dependent kinase 4, with cyclin D3 (CDK4, Homo sapiens, UniProt P11802)
# CHRM2: Muscarinic acetylcholine receptor M2 (CHRM2, Homo sapiens, UniProt P08172)
# CACNA1C: Voltage-dependent L-type calcium channel subunit alpha-1C (CACNA1C, Homo sapiens, UniProt Q13936)
# CDK4 with cyclin D1: Cyclin-dependent kinase 4, with cyclin D1 (CDK4, Homo sapiens, UniProt P11802)
# AMY2: Pancreatic alpha-amylase (AMY2, Sus scrofa, UniProt P00690)
# SLC22A8: Organic anion transporter 3 (SLC22A8, Homo sapiens, UniProt Q8TCC7)
Compound,target,test,test system,setting,IC50 [µM]
CNS(=O)(=O)c1ccc(Nc2ncc(C(F)(F)F)c(N3CCCC(C)(O)C3)n2)c(C)c1 (stereo not shown),CDK4 with cyclin D3,"enzyme activity, inhibitor, radiometric",,,0.71
O=C(CCNC(=O)CNC(=O)CC(c1ccccc1)(c1ccccc1)c1ccccc1)NC[C@@H]1CCCN(Cc2cccnc2F)C1,CHRM2,"ligand displacement, radioligand",,cell membranes,> 30
Cc1cc(O)c(-c2ccc([C@@H](C)CN(C)C)cc2)c2c1[nH]c(=O)c1sccc12,"Cyclin-dependent kinase 19, with cyclin C (CDK19, Homo sapiens, UniProt Q9BWU1)","enzyme activity, inhibitor",,,> 1
COc1ccc2c(c1)CN(C(=O)CCN1CCC(Cc3ccccc3)CC1)CC[S@@+]2[O-],CACNA1C,"ion current, inhibitor, patch clamp",,,> 100
CNS(=O)(=O)c1ccc(Nc2ncc(C(F)(F)F)c([C@H]3CC[C@@](C)(O)CC3)n2)c(C)c1,CDK4 with cyclin D3,"enzyme activity, inhibitor, radiometric",,,3.47
CN(C)C(=O)c1cc2cnc(Nc3ccc(-c4cccc5c(=O)cc(N6CCOCC6)oc45)cc3)nc2n1C1CCCC1,CDK4 with cyclin D1,"enzyme activity, inhibitor, radiometric",,,0.226
O=C(CCNC(=O)CNC(=O)CC(c1ccccc1)(c1ccccc1)c1ccccc1)NCC1CCN(Cc2ccc(F)cc2)CC1,CHRM2,"ligand displacement, radioligand",,cell membranes,6.4
CN1CCC(CNc2ccc3ncc(-c4cccc(OC(F)(F)F)c4)n3n2)CC1,CHRM2,"cAMP, antagonist",,,5.14
O=c1c(O)c(-c2ccc(O)cc2)oc2cc(O)cc(O)c12,AMY2,"enzyme activity, inhibitor",,,10.4
C[C@H]1CN(C(=O)CC#N)[C@]12CCN(c1ncnc3[nH]ccc13)C2,SLC22A8,"transporter uptake, inhibitor",,,6.38
CN(C)C(=O)c1cc2cnc(Nc3cncc(-c4cccc5c(=O)cc(N6CCOCC6)oc45)c3)nc2n1C1CCCC1,CDK4 with cyclin D1,"enzyme activity, inhibitor, radiometric",,,0.054
O=c1c(O)c(-c2ccc(O)cc2)oc2c(Br)c(O)c(Br)c(O)c12,AMY2,"enzyme activity, inhibitor",,,3.71
CN(C)C(=O)c1cc2cnc(Nc3ccc(-c4cccc5c(=O)cc(N6CCOCC6)oc45)c(F)c3)nc2n1C1CCCC1,CDK4 with cyclin D1,"enzyme activity, inhibitor, radiometric",,,0.116
Cc1cc(S(=O)(=O)NCCO[C@H]2CC[C@H](CN3CCC(c4ccn5c(N6CCC(=O)NC6=O)cnc5c4)CC3)CC2)ccc1Nc1ncc2cc(Cl)c(=O)n(C3CCCC3)c2n1,CDK4 with cyclin D3,"enzyme activity, inhibitor, radiometric",,,0.026
Cc1c(N2CCOCC2)oc2c(-c3ccc(Nc4ncc5cc(C(=O)N(C)C)n(C6CCCC6)c5n4)cc3F)cccc2c1=O,CDK4 with cyclin D1,"enzyme activity, inhibitor, radiometric",,,3.3
CNS(=O)(=O)c1ccc(Nc2ncc(C(F)(F)F)c(N3CCC(C)(O)CC3)n2)c(C)c1,CDK4 with cyclin D3,"enzyme activity, inhibitor, radiometric",,,0.201
NC/C(=C\F)COc1cccc(Cn2c(=S)[nH]c(=O)c3[nH]cnc32)c1,CACNA1C,"ion current, inhibitor",,,> 100
CN(C)C(=O)c1cc2cnc(Nc3cccc4c(=O)cc(N5CCOCC5)oc34)nc2n1C1CCCC1,CDK4 with cyclin D1,"enzyme activity, inhibitor, radiometric",,,> 10
CC(C)NC(=O)COc1cccc(-c2nc(Nc3ccc4[nH]ncc4c3)c3ccccc3n2)c1,SLC22A8,"transporter uptake, inhibitor, radiometric",HEK293,,> 1
